Laboratory results from publication PMC5352984 (Journal of medicinal chemistry, 2017).

Key:
[1] = tested on: 29 PKMTs, PRMTs, DNMTs, and RNMTs; experiment: Selectivity assays against a methyltransferase panel; assay type: biochemical
How it was run: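 Quenched with 7.5 M guanidine HCl, diluted in 20 mM Tris pH 8.0, FlashPlate counted after 1 h. DOT1L, ASH1L, DNMT3A/3L, DNMT3B/3L: 1 h RT, TCA filter capture, washes, scintillation count. No-compound = 100%, no-enzyme = 0%.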

G9a = target: T1, G9a (Homo sapiens, UniProt Q96KQ7); experiment: G9a scintillation proximity methyltransferase assay; assay type: biochemical; conditions: ratio of IC50 versus compound 14
T1 sequence (Q96KQ7 1-1210): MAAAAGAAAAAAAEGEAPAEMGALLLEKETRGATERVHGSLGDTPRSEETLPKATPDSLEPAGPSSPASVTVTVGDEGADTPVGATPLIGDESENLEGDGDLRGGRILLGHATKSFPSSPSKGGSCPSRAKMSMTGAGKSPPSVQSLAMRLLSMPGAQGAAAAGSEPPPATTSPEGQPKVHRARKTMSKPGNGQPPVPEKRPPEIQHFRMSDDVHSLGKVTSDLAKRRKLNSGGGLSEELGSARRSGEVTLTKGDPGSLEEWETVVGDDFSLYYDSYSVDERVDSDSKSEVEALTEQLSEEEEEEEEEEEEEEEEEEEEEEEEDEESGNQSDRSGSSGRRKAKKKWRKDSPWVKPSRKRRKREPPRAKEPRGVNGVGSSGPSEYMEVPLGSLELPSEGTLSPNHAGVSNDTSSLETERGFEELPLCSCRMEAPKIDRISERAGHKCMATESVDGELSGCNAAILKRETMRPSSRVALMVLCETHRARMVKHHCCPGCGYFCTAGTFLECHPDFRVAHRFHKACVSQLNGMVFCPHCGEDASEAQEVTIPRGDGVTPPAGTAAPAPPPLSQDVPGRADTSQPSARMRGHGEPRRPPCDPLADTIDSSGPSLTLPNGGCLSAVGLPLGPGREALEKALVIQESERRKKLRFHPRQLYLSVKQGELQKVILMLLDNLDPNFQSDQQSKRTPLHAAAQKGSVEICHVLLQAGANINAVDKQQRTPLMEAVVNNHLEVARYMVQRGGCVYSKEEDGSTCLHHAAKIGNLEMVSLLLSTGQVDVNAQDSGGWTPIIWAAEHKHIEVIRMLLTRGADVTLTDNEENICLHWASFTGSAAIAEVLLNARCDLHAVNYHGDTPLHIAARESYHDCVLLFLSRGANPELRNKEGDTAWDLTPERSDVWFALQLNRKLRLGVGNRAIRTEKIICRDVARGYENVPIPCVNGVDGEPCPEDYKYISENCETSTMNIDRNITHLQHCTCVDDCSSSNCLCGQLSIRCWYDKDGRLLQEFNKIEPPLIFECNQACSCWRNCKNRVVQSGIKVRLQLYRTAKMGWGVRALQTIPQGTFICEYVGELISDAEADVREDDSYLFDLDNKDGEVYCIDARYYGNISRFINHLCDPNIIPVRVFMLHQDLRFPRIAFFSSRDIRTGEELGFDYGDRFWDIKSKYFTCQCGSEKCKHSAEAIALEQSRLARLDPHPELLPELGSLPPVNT

GLP = conditions: cited from earlier work

CCCCCCNc1nc(NC2CCN(C)CC2)c2cc(OC)c(OC)cc2n1 [Compound 18, N^2-Hexyl-6,7-dimethoxy-N^4-(1-methylpiperidin-4-yl)quinazoline-2,4-diamine]
inhibition of 29 methyltransferases ([1]; compound at 1 μM): did not inhibit

COc1cc2nc(N3CCCN(C)CC3)nc(NC3CCN(C)CC3)c2cc1OC [Compound 15, 6,7-Dimethoxy-2-(4-methyl-1,4-diazepan-1-yl)-N-(1-methylpiperidin-4-yl)quinazolin-4-amine]
potency increase for G9a compared with 14 (G9a): 21 fold

COc1cc2nc(N3CCOCC3)nc(NC3CCN(C)CC3)c2cc1OC [Compound 4, 6,7-Dimethoxy-N-(1-methylpiperidin-4-yl)-2-morpholinoquinazolin-4-amine]
inhibition of 29 methyltransferases ([1]; compound at 10 μM): did not inhibit

COc1cc2nc(N3CCCN(C)CC3)nc(NC3CCN(Cc4ccccc4)CC3)c2cc1OC [Compound 1]
selectivity for GLP over G9a (GLP): 3–5 fold
